Measured values from different studies.
Lines come from different studies, so protocols differ.
Observed: cell growth or viability

The IC50 of `COc1ccc2c(c1)[nH]c1c(C)nccc12` is reported as 18000 nM (PC-12; MTT; 48 h).
With `N.N.[Cl][Pt][Cl]` the IC50 was 29500 nM (MGC-803; MTT; 24 h).
With `CC1=C(O)C(=O)C=C2C1=CC=C1[C@@]2(C)CC[C@@]2(C)[C@@H]3C[C@](C)(C(=O)OCCCn4cc(C=O)c5ccccc54)CC[C@]3(C)CC[C@]12C` the IC50 was 340 nM (MGC-803; MTT; 48 h).
The GI50 of `C[C@H]1CN(c2ccncc2NC(=O)c2ccc(F)c(-c3c(F)cccc3F)n2)C[C@@H](N)[C@@H]1O` is reported as 22 nM (MM1.S; thymidine uptake; 72 h).
The IC50 of `CC1=C(O)C(=O)C=C2C1=CC=C1[C@@]2(C)CC[C@@]2(C)[C@@H]3C[C@](C)(C(=O)O)CC[C@]3(C)CC[C@]12C` is reported as 350 nM (MGC-803; MTT; 48 h).
`Cc1cc(N(CCOS(C)(=O)=O)CCOS(C)(=O)=O)ccc1C=O` gave an IC50 of 0.0463 µg/mL (A498).
`N.N.[Cl][Pt][Cl]` gave an IC50 of 13400 nM (SW480; MTT; 48 h).
With `Cc1cc(N(CCO)CCO)ccc1C=O` the IC50 was > 10 µg/mL (A498).
`Cc1cccc(-n2ncc(Cl)c(Cl)c2=O)c1` has an IC50 of 270 nM (NCI-H2030; resazurin; 96 h).
